# Assay results from ChEMBL document CHEMBL4765374, “8-Alkynyl-3-nitroimidazopyridines display potent antitrypanosomal activity against both T. b. brucei and cruzi” (Eur J Med Chem, 2020).
# Tests used:
# [1] = Microsomal stability in CD-1 mouse liver microsomes assessed as half life measured after 40 mins in presence of NADPH by LC-MS/MS analysis; assay type: ADME, Microsome
# Outline: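 Female CD-1 mouse microsomes incubated in duplicate at 37 °C in 50 mM phosphate buffer, pH 7.4, with MgCl₂, NADP, glucose-6-phosphate and G6P dehydrogenase. […] Propranolol as reference.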
# [2] = tested on: Leishmania donovani; experiment: Antileishmanial activity against wild type Leishmania donovani BOB (MHOM/SD/62/1S-CL2D) promastigotes incubated for 72 hrs by resazurin dye based assay; assay type: functional, organism-based
# Outline: (§1)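 Clonal L. donovani LdBOB promastigotes grown at 26 °C in modified M199; NTR1- and NTR2-overexpressing lines maintained with nourseothricin (100 µg/mL). Triplicate 10 mL cultures seeded at 5×10^4 parasites/mL with drug for 72 h; 200 µL aliquots then given 50 µM resazurin, fluorescence (ex 528/em 590 nm) after 4 h more. EC50 from slope-factor equation; experiments repeated at least twice, mean plus standard deviation.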
# [3] = biological target: Albumin (Homo sapiens, UniProt P02768); experiment: Protein binding to human albumin by LC-MS analysis; assay type: ADME; conditions: read-out: PB (converted)
# Albumin, sequence (P02768 whole entry): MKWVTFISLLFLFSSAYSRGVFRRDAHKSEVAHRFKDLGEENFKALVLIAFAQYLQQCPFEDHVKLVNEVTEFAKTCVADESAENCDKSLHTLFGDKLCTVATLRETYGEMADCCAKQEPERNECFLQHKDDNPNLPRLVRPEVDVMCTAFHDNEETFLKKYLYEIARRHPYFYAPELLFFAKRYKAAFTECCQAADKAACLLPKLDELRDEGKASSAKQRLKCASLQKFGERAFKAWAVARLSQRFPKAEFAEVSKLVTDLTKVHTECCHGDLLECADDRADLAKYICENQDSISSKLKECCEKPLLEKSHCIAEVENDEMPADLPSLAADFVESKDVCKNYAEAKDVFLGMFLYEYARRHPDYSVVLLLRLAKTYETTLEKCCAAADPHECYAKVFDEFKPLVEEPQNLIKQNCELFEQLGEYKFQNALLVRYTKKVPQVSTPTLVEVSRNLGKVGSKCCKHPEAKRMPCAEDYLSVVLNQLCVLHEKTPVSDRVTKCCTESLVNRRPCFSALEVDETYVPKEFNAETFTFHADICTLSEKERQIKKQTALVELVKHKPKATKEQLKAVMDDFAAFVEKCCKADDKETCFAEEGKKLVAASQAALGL
# Outline: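 Plasma spiked with compound was dialysed at 37 °C in triplicate against phosphate buffer pH 7.2 for 4 h at 300 rpm. Both compartments were sampled and quantified by LC-MS using propranolol as internal standard. Unbound fraction taken from the plasma and buffer peak ratios; recovery checked with a non-incubated spiked plasma.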
# [4] = Cytotoxicity against human HepG2 cells assessed as reduction in cell viability after 72 hrs by MTT assay; assay type: cell-based
# [5] = Effective permeability of the compound at pH 7.4 incubated for 4 hrs by PAMPA-BBB assay; assay type: ADME; conditions: read-out: permeability
# Outline: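 Compound diluted from a 20 mM DMSO stock to 100 µM in Prisma HT buffer pH 7.4 and placed in the donor wells. Acceptor membrane coated with BBB-1 lipid, with Brain Sink Buffer in the acceptor wells. Plates incubated 4 h at room temperature without stirring, then read by UV-visible spectra to give Pe. Corticosterone and theophylline served as high and low permeability standards; n=6.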
# [6] = tested on: Leishmania donovani; experiment: Antileishmanial activity against Leishmania donovani MHOM/IN/00/DEVI promastigotes assessed as inhibition of metabolic activity measured after 72 hrs by MTT assay; assay type: functional, organism-based
# Outline: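 L. donovani MHOM/IN/00/DEVI promastigotes grown in Schneider's medium with 20% FCS at 27 °C. Log-phase parasites at 10⁶/mL were exposed in duplicate to serial compound concentrations in DMSO (final <0.5%) for 72 h at 27 °C. MTT was added for 4 h and absorbance read at 570 nm. EC50 from non-linear regression, mean of at least three independent experiments.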
# [7] = tested on: Trypanosoma brucei brucei; experiment: Antitrypanosomal activity against bloodstream form of wild type Trypanosoma brucei brucei S427 trypomastigotes incubated for 72 hrs; assay type: functional, organism-based; conditions: S427, 72 h
# Outline: (§2)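 Bloodstream-form T. brucei 'single marker' S427 cultured at 37 °C in HMI9-T with 2.5 µg/mL G418. The NTR1-overexpressing line was kept with 2.5 µg/mL phleomycin and induced with 1 µg/mL tetracycline 48 h before testing. Triplicate cultures seeded at 1×10^5 cells/mL with inhibitor. Cell densities counted after 72 h. EC50 from slope-factor equation.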
# [8] = Clearance in Swiss albino mouse at 100 mg/kg, po; assay type: ADME, organism-based; conditions: in vivo
# Outline: (§3)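 Female Swiss mice, 8 weeks, 30-32 g, given a single oral gavage at 100 mg/kg as a suspension in 5% Tween 80/95% carboxymethylcellulose 0.5% in water. Blood (100 µL) was extracted with ACN containing ornidazole as internal standard plus QuEChERS salts, then quantified by positive-ESI LC-MS/MS on a C8 column against whole-blood calibration standards (5 to 1,000 ng/mL).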
# [9] = Genotoxicity in Salmonella typhimurium at 0.25 mM incubated for 48 hrs by Ames test; assay type: toxicity; conditions: salmonella enterica subsp. enterica serovar typhimurium, 250 µM
# Outline: (§4)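 Liquid pre-incubation Ames test using S. typhimurium TA97a, TA98, TA100 and TA102 grown overnight in nutrient broth. Cultures were incubated with compound (5-50 mM DMSO stock) and 4% S9 mix for 1 h at 37 °C, then plated in top agar on minimal agar for 48 h at 37 °C in the dark, in duplicate. Positive result: a two-fold rise in revertants over the spontaneous count. Benzo[a]pyrene with S9 as positive control.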
# [10] = Selectivity index, ratio of CC50 for cytotoxicity against human HepG2 cells to EC50 for antileishmanial activity against Leishmania donovani MHOM/IN/00/DEVI promastigotes; assay type: toxicity, cell-based; conditions: read-out: Selectivity Index
# [11] = tested on: Trypanosoma cruzi; experiment: Antitrypanosomal activity against Trypanosoma cruzi trypomastigotes infected in African green monkey Vero cells incubated for 120 hrs measured on day 6 cells followed by trypomastigotes release by haemocytometer-based light microscopy; assay type: functional, organism-based
# Outline: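 Vero cells, grown 2 days, were infected with T. cruzi CL Brener trypomastigotes at 3:1 parasites to host cells. After 24 h, free parasites were washed off and compounds added (0.1 to 25 µM, 2 to 4-fold dilutions) for 120 h at 37 °C. Trypomastigotes released into the medium by day 6 were pelleted and counted by haemocytometer. EC50 by non-linear regression; two independent experiments, each in triplicate.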
# [12] = Solubility of the compound in aqueous medium at highest dose; assay type: physicochemical; conditions: buffer
# [13] = Cmax in Swiss albino mouse at 100 mg/kg, po; assay type: ADME, organism-based; design: route oral, dose 100 mg/kg; conditions: in vivo; outline: as §3
# [14] = tested on: HepG2; experiment: Genotoxicity in human HepG2 cells assessed as induction of DNA damage at 20 to 30 uM incubated for 2 to 72 hrs by alkaline comet assay; assay type: toxicity, cell-based; conditions: hepg2, 30 µM, dose lower 20 µM, time lower 2 hrs, dose upper 30 µM, time upper 72 hrs
# Outline: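 HepG2 cells exposed for 2 or 72 h at 20 or 30 µM, then trypsinized and embedded in 0.7% low-melting agarose. Lysis 18 h at 4 °C, pH 10; alkaline electrophoresis (pH >13) for 24 min at 0.8 V/cm. Gels stained with SYBR Gold and imaged. % tail DNA is the median of 50 cells per deposit, three deposits per sample.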
# [15] = tested on: Leishmania donovani; experiment: Antileishmanial activity against Leishmania donovani BOB (MHOM/SD/62/1S-CL2D) promastigotes overexpressing NTR1 incubated for 72 hrs by resazurin dye based assay; assay type: functional, organism-based; outline: as §1
# [16] = tested on: Leishmania donovani; experiment: Antileishmanial activity against Leishmania donovani BOB (MHOM/SD/62/1S-CL2D) promastigotes overexpressing NTR2 incubated for 72 hrs by resazurin dye based assay; assay type: functional, organism-based; outline: as §1
# [17] = AUC (0 to infinity) in Swiss albino mouse at 100 mg/kg, po; assay type: ADME, organism-based; design: time infinity, route oral, dose 100 mg/kg; conditions: in vivo; outline: as §3
# [18] = tested on: THP-1; experiment: Cytotoxicity against human THP-1 cells assessed as reduction in cell viability after 72 hrs by MTT assay; assay type: functional
# Outline: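 THP-1 cells at 5×10⁴ cells/mL in complete RPMI were exposed in duplicate to compounds in DMSO (final <0.5%) for 72 h at 37 °C. MTT at 0.5 mg/mL for 2 h, formazan dissolved in DMSO, absorbance read at 570 nm with 630 nm reference. CC50 from the dose-response curve, mean of three independent experiments.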
# [19] = Thermodynamic solubility of the compound in phosphate buffer at pH 7.4 by shake flask method; assay type: physicochemical; conditions: read-out: Therm_solubility
# Outline: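 Miniaturized shake-flask method: a 20 mM DMSO stock was diluted into phosphate buffer pH 7.4 (n=3), sonicated and shaken for 24 h at room temperature, then centrifuged. Supernatant was mixed 1:1 with acetonitrile and quantified by UV spectrophotometry at the compound's λmax against a calibration curve.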
# [20] = tested on: Trypanosoma brucei brucei; experiment: Antitrypanosomal activity against bloodstream form of Trypanosoma brucei brucei S427 trypomastigotes overexpressing NTR incubated for 72 hrs; assay type: functional, organism-based; conditions: S427, 72 h; outline: as §2
# [21] = Half life in Swiss albino mouse plasma at 100 mg/kg, po; assay type: ADME, organism-based; outline: as §3
# [22] = Selectivity index, ratio of CC50 for human HepG2 cells to EC50 for Trypanosoma brucei brucei AnTat 1.9; assay type: toxicity; conditions: read-out: Selectivity Index
# [23] = Genotoxicity in Salmonella typhimurium at 2.5 mM incubated for 48 hrs by Ames test; assay type: toxicity; conditions: salmonella enterica subsp. enterica serovar typhimurium, 2500 µM; outline: as §4
# [24] = Tmax in Swiss albino mouse at 100 mg/kg, po; assay type: ADME, organism-based; conditions: in vivo; outline: as §3
# [25] = tested on: Trypanosoma brucei brucei; experiment: […] activity against Trypanosoma brucei brucei AnTat 1.9 measured after 74 hrs by Alamar blue assay; assay type: functional, organism-based; conditions: AnTat 1.9, 74 h
# Outline: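 Bloodstream T. b. brucei AnTat 1.9 grown at 37 °C, 5% CO₂ in MEM with Earle's salts plus mercaptoethanol, L-cysteine, bathocuproine sulfate and 20% heat-inactivated horse serum. Seeded at 2000 parasites/100 µL and exposed in duplicate to compounds in DMSO for 69 h. Alamar Blue then added for 5 h, fluorescence read at ex 530/em 590 nm. EC50 by nonlinear regression from three independent experiments.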
structure (smiles),measurement,setting,value
O=[N+]([O-])c1c(CS(=O)(=O)c2ccccc2)nc2c(C#CCCO)cc(Cl)cn12,half-life,[1],16 min
same,EC50,[2],21400 nM
same,fraction unbound,[3],0.015
same,CC50 at 72 h,[4],> 125000 nM
same,Papp at 4 h,[5],34.6 ×10⁻⁶ cm/s
same,EC50,[6],7400 nM
same,EC50,[7],124 nM
same,CL/F,[8],0.0407 mL/min
same,Activity,[9],Toxic
same,selectivity ratio,[10],> 16.9
same,EC50,[11],1200 nM
same,solubility,[12],Insoluble
same,Cmax,[13],394 ng/mL
same,Activity,[14],Non-Toxic
same,EC50,[15],500 nM
same,EC50,[16],24500 nM
same,AUC(0-inf),[17],1430 ng·h/mL
same,CC50,[18],> 100000 nM
same,solubility thermodynamic,[19],70.7 µM
same,EC50,[20],26.5 nM
same,half-life,[21],601 min
same,selectivity ratio,[22],> 1790
same,Activity,[23],Toxic
same,Tmax,[24],49.8 min
same,EC50,[25],70 nM
